The values that follow come from ChEMBL document CHEMBL1165857, “Novel 3-alkanoyl/aroyl/heteroaroyl-2H-chromene-2-thiones: synthesis and evaluation of their antioxidant activities” (Eur J Med Chem, 2010).

≈ marks a conversion by molar mass, not a printed value.

The term IC50 denotes the concentration needed to halve the response being measured.

For assay [1], the system named is Radical scavenging activity. In words: Antioxidant activity assessed as DPPH radical scavenging activity. The class given is functional. The procedure, abridged: (§1)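 DPPH (100 μM) in absolute methanol, compounds at 0–1000 μg/mL, in triplicate. After 30 min in the dark at room temperature, absorbance read at 515 nm against a blank. Percent decoloration taken relative to a methanol-treated control with DPPH and no sample; IC50 calculated in μg/mL.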

Assay [2] can be described thus: DPPH radical scavenging activity assessed as ascorbic acid equivalent antioxidant capacity. In kind it is functional. The procedure, abridged:
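DPPH IC50 determined as above (100 μM DPPH in methanol, 30 min dark, room temperature, 515 nm). AEAC in mg ascorbic acid/g sample calculated as IC50(ascorbate)/IC50(sample) × 1000.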
A general note: The DPPH test is a chemical assay of radical scavenging.

The nature of assay [3]: Antioxidant activity assessed as inhibition of glutathione-induced curcumin depletion at 10 ug/ml. The class given is functional. Summed up:
(§2)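 Reaction solution: 20 μM curcumin and 15 mM GSH in 60% methanol, with sample at 10 μg/mL. Control had no sample. Solutions were γ-irradiated to generate GS• radicals; doses up to 250 Gy, with PI reported at 100 Gy. Curcumin depletion followed by absorbance at 425 nm against a blank. Protective index (%) derived from depletion with versus without sample.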

A short description of assay [4]: Protective index against GS radical-induced curcumin depletion at 10 ug/ml irradiated at 100 Gy. Summed up:
as §2

The subject of assay [5] is Radical scavenging activity. In words: Antioxidant activity assessed as DPPH radical scavenging activity at 250 ug/ml. In kind it is functional. The procedure, abridged:
as §1

For the compound `O=C(c1ccc(Cl)cc1)c1cc2cc(Br)ccc2oc1=S`, the IC50 in assay [1] came to 850.41 mg/L (≈ 2240 µM).

As to `COc1cccc2cc(C(=O)c3cccs3)c(=S)oc12`, the Activity in assay [2] stood at 121 mg/g. In assay [3], the INH turned out to be 2.41 µM. Further, the PI in assay [4] worked out at 56.9%. The half-maximal inhibitory concentration (IC50) in assay [1] was 31.2 mg/L (≈ 103 µM).

As for `COc1cccc2cc(C(C)=O)c(=S)oc12`, the half-inhibitory concentration (IC50) in assay [1] came out at 358.67 mg/L (≈ 1530 µM).

In the case of `CC(=O)c1cc2ccccc2oc1=S`, in assay [2], the Activity worked out at 111 mg/g. Also, the INH in assay [3] is 3.27 µM. The same compound came in with a PI in assay [4] of 45.8%. Further, the IC50 in assay [1] stood at 35.01 mg/L (≈ 171 µM).

With `COc1cccc2cc(C(=O)c3ccccc3)c(=S)oc12`, the Activity in assay [2] was 38.7 mg/g. In addition, in assay [4], the PI came to 10.9%. For the same compound, in assay [1], the IC50 was 98.72 mg/L (≈ 333 µM).

In the case of `COc1ccc(C(=O)c2cc3cccc(OC)c3oc2=S)cc1`, the half-maximal inhibitory concentration (IC50) in assay [1] stood at 603.43 mg/L (≈ 1850 µM).

Consider `COc1cccc2cc(C(=O)c3ccc(C)cc3)c(=S)oc12`, for which the Activity in assay [2] was 16.4 mg/g. The compound also came in with a PI in assay [4] of 3.65%. The IC50 in assay [1] was 233.71 mg/L (≈ 753 µM).

Consider `COc1cccc2cc(C(=O)c3ccc(Cl)cc3)c(=S)oc12`, for which the Activity in assay [2] was 40 mg/g. In assay [4], this compound returned a PI of 25.2%. For the same compound, the IC50 in assay [1] was 95.57 mg/L (≈ 289 µM).

Turning to `O=C(c1ccc(Cl)cc1)c1cc2ccccc2oc1=S`, the concentration for half-maximal inhibition (IC50) in assay [1] came to 537.58 mg/L (≈ 1790 µM).

For `COc1ccc(C(=O)c2cc3ccccc3oc2=S)cc1`, the IC50 in assay [1] was found to be 1579.25 mg/L (≈ 5330 µM). The Activity in assay [5] was determined as 6.41%.

In the case of `COc1ccc(C(=O)c2cc3cc(Br)ccc3oc2=S)cc1`, the IC50 in assay [1] is 1112.83 mg/L (≈ 2970 µM).

Consider `Cc1ccc(C(=O)c2cc3ccccc3oc2=S)cc1`, for which the IC50 in assay [1] was found to be 551.57 mg/L (≈ 1970 µM).
